Laboratory results from ChEMBL document CHEMBL1139634, “Synthesis of substituted indole derivatives as a new class of antimalarial agents” (2005).
Values after ≈ are worked out from the molar mass of the structure shown.

The molecules below were run on Plasmodium falciparum (assay: In vitro minimum inhibitory concentration against Plasmodium falciparum NF54 over 40 hours).
Assay type: functional
Summary of the method: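 Micro assay in 96-well format: compounds at 0.25–50 µg/mL, duplicate wells, incubated with parasitized cells at 37 °C in candle jar, 36–40 h. Giemsa-stained smears scored microscopically for ring-to-schizont maturation. MIC is the concentration fully blocking schizont maturation. Pyrimethamine reference.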

Row | MIC [µg/mL] | SMILES
1 | 10 (≈ 24.1 µM) | COc1ccc(-c2cc(-c3c[nH]c4ccccc34)nc(N3CCCCC3)n2)cc1OC
2 | 10 (≈ 29.4 µM) | c1ccc(-c2cc(-c3c[nH]c4ccccc34)nc(N3CCCC3)n2)cc1
3 | 10 (≈ 24.1 µM) | COc1ccc(OC)c(-c2cc(-c3c[nH]c4ccccc34)nc(N3CCCCC3)n2)c1
4 | 10 (≈ 26 µM) | COc1ccc(-c2cc(-c3c[nH]c4ccccc34)nc(N3CCCCC3)n2)cc1
5 | 10 (≈ 25.7 µM) | Clc1ccc(-c2cc(-c3c[nH]c4ccccc34)nc(N3CCCCC3)n2)cc1
6 | 1 (≈ 2.33 µM) | COc1ccc(OC)c(-c2cc(-c3c[nH]c4ccccc34)nc(N3CCN(C)CC3)n2)c1
7 | 10 (≈ 25 µM) | COc1ccc(-c2cc(-c3c[nH]c4ccccc34)nc(N3CCCC3)n2)cc1OC
8 | 10 (≈ 27 µM) | COc1ccc(-c2cc(-c3c[nH]c4ccccc34)nc(N3CCCC3)n2)cc1
9 | 1 (≈ 2.61 µM) | Cc1ccc(-c2cc(-c3c[nH]c4ccccc34)nc(N3CCN(C)CC3)n2)cc1
10 | 50 (≈ 135 µM) | Cc1ccc(-c2cc(-c3c[nH]c4ccccc34)nc(N3CCOCC3)n2)cc1
11 | 10 (≈ 28.2 µM) | Cc1ccc(-c2cc(-c3c[nH]c4ccccc34)nc(N3CCCC3)n2)cc1
12 | 10 (≈ 25 µM) | COc1ccc(OC)c(-c2cc(-c3c[nH]c4ccccc34)nc(N3CCCC3)n2)c1
13 | 10 (≈ 40.2 µM) | CCc1nc(N)nc(N)c1-c1ccc(Cl)cc1 [PYRIMETHAMINE]
14 | 50 (≈ 120 µM) | COc1ccc(-c2cc(-c3c[nH]c4ccccc34)nc(N3CCOCC3)n2)cc1OC
15 | 50 (≈ 128 µM) | Clc1ccc(-c2cc(-c3c[nH]c4ccccc34)nc(N3CCOCC3)n2)cc1
16 | 1 (≈ 2.71 µM) | CN1CCN(c2nc(-c3ccccc3)cc(-c3c[nH]c4ccccc34)n2)CC1
17 | 50 (≈ 129 µM) | COc1ccc(-c2cc(-c3c[nH]c4ccccc34)nc(N3CCOCC3)n2)cc1
18 | 10 (≈ 27.1 µM) | Cc1ccc(-c2cc(-c3c[nH]c4ccccc34)nc(N3CCCCC3)n2)cc1
19 | 1 (≈ 2.33 µM) | COc1ccc(-c2cc(-c3c[nH]c4ccccc34)nc(N3CCN(C)CC3)n2)cc1OC
20 | 1 (≈ 2.5 µM) | COc1ccc(-c2cc(-c3c[nH]c4ccccc34)nc(N3CCN(C)CC3)n2)cc1
21 | 50 (≈ 120 µM) | COc1ccc(OC)c(-c2cc(-c3c[nH]c4ccccc34)nc(N3CCOCC3)n2)c1
22 | 10 (≈ 28.2 µM) | c1ccc(-c2cc(-c3c[nH]c4ccccc34)nc(N3CCCCC3)n2)cc1
23 | 50 (≈ 140 µM) | c1ccc(-c2cc(-c3c[nH]c4ccccc34)nc(N3CCOCC3)n2)cc1
24 | 10 (≈ 26.7 µM) | Clc1ccc(-c2cc(-c3c[nH]c4ccccc34)nc(N3CCCC3)n2)cc1
25 | 1 (≈ 2.48 µM) | CN1CCN(c2nc(-c3ccc(Cl)cc3)cc(-c3c[nH]c4ccccc34)n2)CC1
